MC4R antag cAMP: blocks human MC4R cAMP signaling | P32245 | AID 540295 | actives 0.48% (n = 360,000) | MC4R-expressing cells, MTII-stimulated cAMP, LANCE TR-FRET | inhibition, % at 6.5 µM;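 active = inhibition above its plate's cutoff, the mean of tested wells on that plate plus 3 SD, cut at about 29% in these data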
Target sequence (P32245 whole entry, looked up): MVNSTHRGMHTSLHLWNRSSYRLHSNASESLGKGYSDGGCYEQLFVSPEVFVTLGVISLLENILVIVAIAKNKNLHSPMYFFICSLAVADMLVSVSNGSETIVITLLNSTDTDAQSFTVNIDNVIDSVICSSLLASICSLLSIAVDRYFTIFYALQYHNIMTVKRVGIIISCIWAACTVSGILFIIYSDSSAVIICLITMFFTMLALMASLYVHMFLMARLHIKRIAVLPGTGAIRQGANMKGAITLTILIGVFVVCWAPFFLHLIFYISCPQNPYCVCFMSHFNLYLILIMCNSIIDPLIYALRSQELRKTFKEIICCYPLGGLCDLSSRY
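Material: human MC4R-expressing U2OS cells. Probe or stimulus: Melanotan II challenge. Dosing: 6.5 µM single dose. Times: 30-min compound, 1-h challenge, 1-h detection, room temperature. Technique: TR-FRET with Eu-cAMP and labeled anti-cAMP, 671 nm. Replication: singlicate.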
UPR CHOP act: apoptotic UPR (CHOP) activation. CHO-CHOP luciferase reporter, luminescence; percent of tunicamycin response over DMSO baseline. activation, % at 10 µM. actives 0.34% (n = 330,000);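 active = at 10 µM dose, activation of 40% or more, normalized to positive control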
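Dosing – one dose, 10 µM in 0.5% DMSO · System – CHO-CHOP cells, stable luciferase reporter of PERK-eIF2a-CHOP signalling · Input – 500 cells/well · Control set – tunicamycin 10 µg/mL final as positive, DMSO-only wells as negative · Timing – 6 h compound treatment, 37 °C · Measure – % activation vs tunicamycin · Technique – luminescence read with Steady-Glo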
XBP1 UPR activ: activators of adaptive arm of unfolded protein response (XBP1) | CHO-XBP1 luciferase reporter, IRE1-XBP1 UPR activation, luminescence; percent of tunicamycin response, DMSO as zero | activation, % at 20 µM | actives 0.33% (n = 330,000) | AID 463104;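 active = versus positive control, 20 µM dose yields 30% or more activation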
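Assay system: IRE1-XBP1 luciferase reporter CHO line. Input: 1000 cells/well. Buffer or medium: F12 with 10% serum. Doses: 20 µM, 1% DMSO. Times: overnight seeding at 37 °C, 6 h compound treatment at 37 °C. Technique: Steady-Glo luciferase glow luminescence, 10 min after reagent addition.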
A1 inh: inhibitors of the anti-apoptotic protein A1, read as caspase activation | actives 0.066% (n = 330,000) | caspase activation, % (concentration not given with the values) | MEF A1-2A-BIM cells, Caspase-Glo 3/7 luminescence, 3 h; percent of clofoctol response, vehicle zero | AID 2462;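 active = over half of replicate activation scores above 10%, or exactly half above 10 with the replicate mean above 10; inconclusive = replicate mean below 10 yet half the replicates above 10; inactive = over half of replicates below 10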
MC4R barr agon: agonists of human melanocortin 4 receptor (MC4R) beta-arrestin; P32245; U2OS MC4R beta-arrestin complementation, luminescence; percent of melanotan II response, DMSO zero; activation, % at 8.9 µM; actives 0.98% (n = 360,000); AID 540308;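 active = activation above a per-plate cutoff, the mean activation of sample wells on that plate plus 3 SD, cut at about 8% in these data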
MC4R barr conf: human MC4R beta-arrestin agonism confirmation | shares compounds with MC4R barr agon | U2OS MC4R beta-arrestin recruitment, luminescence; scaled DMSO 0%, Melanotan II 100% | activation, % at 8.9 µM | actives 31% (n = 2,400) | AID 602192;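 active = mean activation across replicates above the hit cutoff set in the earlier primary screen, cut at about 8% in these data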
MOR-DOR barr ag: counter-screen for MC4R agonists: agonists of mu-delta opioid heterodimer; U2OS PathHunter beta-arrestin, beta-gal luminescence; percent of deltorphin B response, DMSO zero; shares compounds with MC4R barr agon; actives 5.8% (n = 2,400); activation, % at 9.2 µM;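 active = mean activation across replicates exceeds the hit threshold derived in the earlier primary screen, cut at about 18% in these data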
A number is an active result; n = inactive; u = inconclusive; x = not tested or not shown. Sampled rows, rich in hits. Any-hit rate of the full collection: about 2%.

SMILES | MC4R antag cAMP | UPR CHOP act | XBP1 UPR activ | A1 inh | MC4R barr agon | MC4R barr conf | MOR-DOR barr ag
O=C(NNC(=O)C1CCC1)c1ccc(F)cc1 | n | x | x | x | n | x | x
Cc1cccc(NC(=O)COC(=O)c2ccc(S(=O)(=O)N3CCCCCC3)cc2)c1 | n | n | n | x | 12 | n | n
CC1C(=O)N(Cc2cn(CCC3OCCO3)nn2)CCS(=O)(=O)N1Cc1ccc(-c2ccc(Cl)cc2)cc1 (centres undefined) | n | x | x | x | n | x | x
CCOC(=O)c1ccc(S(=O)(=O)NC2CCC(C)CC2)cc1 (centres undefined) | n | n | n | n | 11 | n | n
CCOC(=O)c1c(Nc2ccccc2)sc(/C=C2\C=Nc3ccccc32)c1O | n | n | n | n | 15 | n | n
c1ccc(COc2ncnc3c2ncn3CCCN2CCN(Cc3cccc4ccccc34)CC2)cc1 | n | x | x | x | 19.9 | 10.0 | n
COCCNc1nc(Nc2ccc(Cl)cc2F)c2sccc2n1 | n | x | x | x | n | x | x
COc1cc(-c2nc(-c3ccccc3)c(-c3ccc(F)cc3)[nH]2)cc2c1OCO2 | n | n | n | n | 12.4 | n | n
COc1cc(OC)cc(OC(=O)C2CCN(C(=O)c3ccc(F)cc3)CC2)c1 | n | n | n | n | n | x | x
O=C1COc2ccc(S(=O)(=O)N3CCN(c4cccc(Cl)c4)CC3)cc2N1 | n | n | n | n | 9.6 | n | n
OCCN1CCN(c2ncnc3c2ncn3[C@H]2CN(Cc3cccc(C(F)(F)F)c3)C[C@@H](CO)O2)CC1 | n | x | x | x | n | x | x
O=C(Nc1ccccc1OC(F)F)c1oc2ccccc2c1COc1ccccc1 | n | n | n | n | 27 | 14 | n
CCCCn1c(NC(=O)c2ccccc2)c(C#N)c2nc3ccccc3nc21 | n | x | x | x | n | x | x
Cc1ccc(S(=O)(=O)CCC(=O)OCC(=O)N(C)c2ccccc2)cc1 | n | x | x | x | n | x | x
Cc1ccc(-c2cc(C(=O)N(C)Cc3cnn(C)c3C)c3cc(Br)ccc3n2)cc1 | n | n | n | n | 9.7 | n | n
COCCNC(=O)C1CCCN(C(=O)COCc2ccccc2)CC1 (centres undefined) | n | x | x | x | n | x | x
Cc1cccc2sc(N(CCCN(C)C)C(=O)c3ccc(S(=O)(=O)N4CCc5ccccc5C4)cc3)nc12 | n | n | n | n | n | x | x
COc1ccc(NC(=O)C2Cc3c(-c4cccc(NC(C)=O)c4)ccnc3O2)cn1 (centres undefined) | n | x | x | x | n | x | x
COc1ccccc1OCC(=O)N/N=C(\C)c1ccc2ccccc2c1 | n | x | x | x | n | x | x
O=C(NCc1ccc(F)cc1)C(c1ccc(F)cc1)N(C(=O)c1csnn1)C1CC1 (centres undefined) | n | n | n | n | n | x | x
O=C(CSc1nccc(-c2ccc(Br)cc2)n1)NCCc1ccccc1 | n | n | n | n | 11.7 | n | n
Cn1c(-c2ccc(Cl)cc2)ccc(C#N)c1=O | n | n | n | n | 10.9 | n | n
Cc1ccc(S(=O)(=O)N2C[C@H]3n4c(=O)ccc(=O)n4C[C@H](OC(=O)NCC4CCCCC4)[C@@]3(O)C2)cc1 | n | x | x | x | n | x | x
COc1ccccc1N(C)S(=O)(=O)c1ccc(C(=O)Nc2cc(OC)c(OC)c(OC)c2)cc1 | n | x | x | x | n | x | x
CCOc1ccc(/C=N/NC(=O)c2cc3c(OC)cccc3[nH]2)cc1 | n | n | n | n | 11.1 | n | 18.4
SMILES | MC4R antag cAMP | UPR CHOP act | XBP1 UPR activ | A1 inh | MC4R barr agon | MC4R barr conf | MOR-DOR barr ag
Cc1cccc(C(C)C)c1NC(=O)COC(=O)CCC(=O)N(CC(C)C)c1c(N)n(CC(C)C)c(=O)[nH]c1=O | n | x | x | x | n | x | x
COc1cc(OC)cc(C(=O)OCC(=O)Nc2ccc(N3CCCCC3)cc2)c1 | n | n | n | n | 13 | n | n
COc1cc(CNC(=O)Nc2nc(C(N)Cc3ccc(C(F)(F)F)cc3)cs2)cc(OC)c1OC (centres undefined) | n | x | x | x | 10 | n | n
O=c1c2cc(Cl)ccc2[nH]c(=S)n1Cc1cccs1 | n | n | n | n | 10.0 | n | n
COc1ccc(C(CNC(=O)CSc2ccccc2F)N2CCOCC2)cc1 (centres undefined) | n | n | n | n | n | x | x
CC(C)CC(N)c1csc(Nc2ccc(C(F)(F)F)cn2)n1 (centres undefined) | n | x | x | x | 10 | 26 | n
COC(=O)CN1C(=O)CSc2ccc(S(=O)(=O)N3CCC(C)CC3)cc21 | n | x | x | x | n | x | x
NNc1ccc(S(=O)(=O)N2CCCCC2)cn1 | n | n | n | n | 12 | n | n
Cc1cc(C)c(S(=O)(=O)c2ccc(Cl)cc2)c(Cl)n1 | n | n | n | n | n | x | x
C#CCN(C[C@@H]1[C@@H](OC(=O)NCc2ccccc2)[C@@H](OC(=O)NCc2ccccc2)CN(C(=O)OC(C)C)N1C(=O)OC(C)C)S(=O)(=O)c1ccc(C)cc1 | n | x | x | x | n | x | x
COc1ccc(CNCc2cc3c(C(C)(C)C)nn(-c4ccccc4)c3[nH]c2=O)cc1 | n | n | n | n | 15 | 14 | n
COc1ccc(-c2cc3nc(C)cc(N4CCN(C(=O)c5cccnc5)CC4)n3n2)cc1 | n | x | x | x | n | x | x
CCc1ccc(-c2nc(NC(=O)c3ccc(OCC(=O)Nc4ccc(F)cc4)c(OC)c3)sc2C)cc1 | n | n | n | n | 11.2 | 10.5 | n
O=C(Nc1ccc2oc(-c3ccncc3)nc2c1)c1ccc2c(c1)OCO2 | n | n | n | n | n | x | x
CCOc1ccc(-c2cc(CCCC(=O)NCCc3ccc(OC)c(OC)c3OC)no2)cc1 | n | n | n | n | 24 | n | n
O=C(c1cnc2ccc3ccccc3c2c1)c1cc(F)ccc1O | n | n | n | n | 22 | n | n
COc1cccc(-c2cc(C(=O)Nc3ccc4c(c3)OCO4)no2)c1 | n | n | n | n | 16 | n | n
CC(=O)Nc1cc(-c2cccc(C(=O)NCCN(C)C)c2)cn2c(-c3cccc(C(F)(F)F)c3)cnc12 | n | x | x | x | 42 | 23 | n
CCN1CCN(c2cc(N3CCc4ccccc4C3)c(F)cc2[N+](=O)[O-])CC1 | n | n | n | n | 14.9 | 14.5 | n
C=CCOC(=O)C1=C(C)NC(SCC(=O)Nc2nccs2)=C(C#N)C1c1ccc(Cl)cc1 (centres undefined) | n | n | n | n | 11 | n | n
O=C(CSc1ccccn1)Nc1ccc(NC(=O)CSc2ccccn2)cc1 | n | n | n | n | n | x | x
CCCOc1ccc(NCC(=O)Nc2ccc(C)cc2C)cc1 | n | n | n | n | n | x | x
OCc1cccc(-c2csc(C(O)c3ccco3)n2)c1 (centres undefined) | n | x | x | x | n | x | x
C=CCSc1nc2sc(-c3ccccc3)cc2c(=O)n1N | n | n | n | n | 19 | 21 | 21
Cc1cccc(NS(=O)(=O)c2cccc(C(=O)NCC3(N4CCOCC4)CCCCC3)c2)c1 | n | x | x | x | n | x | x
O=C1CCc2cc(S(=O)(=O)N3CCN(c4ccc(F)cc4)CC3)cc3c2N1CC3 | n | n | n | n | 13 | n | n
